The source made the active and inactive calls. The calls are words filed in the database; no cut-off is given here.
Columns and labels:
Mus musculus [1] = test: Toxicity in KK-Ay diabetic mouse model assessed as decrease in body weight at 1 to 5 mg/kg/day administered via oral gavage once daily measured every 3 days post two weeks of compound treatment; type: organism-based; conditions: in vivo, 72 h
Summary of the method: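 In high-fat-fed KK-Ay mice gavaged once daily for 21 days, individual body weight and cage food consumption were recorded every 3 days. Mean ± SEM, n = 8.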

Mus musculus [2] = test: Acute toxicity in mouse assessed as changes in nature of stool up to 3 g/kg, po up to 14 days; conditions: in vivo, 336 h
Mus musculus [3] = test: Antidiabetic activity in KK-Ay diabetic mouse model assessed as reduction in blood glucose level at 1 to 5 mg/kg/day administered via oral gavage once daily for 21 days by oral sucrose tolerance test; type: functional, organism-based
Summary of the method: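 Oral sucrose tolerance test on day 20 of once-daily gavage treatment in high-fat-fed KK-Ay mice. Blood glucose followed over time, and the AUC was calculated. Mean ± SEM, n = 8.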

Mus musculus [4] = test: Antidiabetic activity in KK-Ay diabetic mouse model assessed as reduction in blood glucose level at 5 mg/kg/day administered via oral gavage once daily for 21 days measured at 30 to 60 mins post glucose challenge by oral glucose tolerance test; type: functional, organism-based
Summary of the method: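 OGTT on day 21 of daily gavage dosing in KK-Ay mice. Blood glucose read at time points including 30 and 60 min, and the AUC was calculated. Mean ± SEM, n = 8.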

Mus musculus [5] = test: Acute toxicity in mouse assessed as changes in nature of urine up to 3 g/kg, po up to 14 days; conditions: in vivo, 336 h
[6] = target: Sucrase-isomaltase, intestinal (Rattus norvegicus, UniProt P23739); test: Inhibition of sucrase in rat small intestinal mucosa assessed as reduction in glucose production using sucrose as substrate measured after 40 mins by glucose oxidase assay
Chain of Sucrase-isomaltase, intestinal (P23739 1-1013 limits assumed): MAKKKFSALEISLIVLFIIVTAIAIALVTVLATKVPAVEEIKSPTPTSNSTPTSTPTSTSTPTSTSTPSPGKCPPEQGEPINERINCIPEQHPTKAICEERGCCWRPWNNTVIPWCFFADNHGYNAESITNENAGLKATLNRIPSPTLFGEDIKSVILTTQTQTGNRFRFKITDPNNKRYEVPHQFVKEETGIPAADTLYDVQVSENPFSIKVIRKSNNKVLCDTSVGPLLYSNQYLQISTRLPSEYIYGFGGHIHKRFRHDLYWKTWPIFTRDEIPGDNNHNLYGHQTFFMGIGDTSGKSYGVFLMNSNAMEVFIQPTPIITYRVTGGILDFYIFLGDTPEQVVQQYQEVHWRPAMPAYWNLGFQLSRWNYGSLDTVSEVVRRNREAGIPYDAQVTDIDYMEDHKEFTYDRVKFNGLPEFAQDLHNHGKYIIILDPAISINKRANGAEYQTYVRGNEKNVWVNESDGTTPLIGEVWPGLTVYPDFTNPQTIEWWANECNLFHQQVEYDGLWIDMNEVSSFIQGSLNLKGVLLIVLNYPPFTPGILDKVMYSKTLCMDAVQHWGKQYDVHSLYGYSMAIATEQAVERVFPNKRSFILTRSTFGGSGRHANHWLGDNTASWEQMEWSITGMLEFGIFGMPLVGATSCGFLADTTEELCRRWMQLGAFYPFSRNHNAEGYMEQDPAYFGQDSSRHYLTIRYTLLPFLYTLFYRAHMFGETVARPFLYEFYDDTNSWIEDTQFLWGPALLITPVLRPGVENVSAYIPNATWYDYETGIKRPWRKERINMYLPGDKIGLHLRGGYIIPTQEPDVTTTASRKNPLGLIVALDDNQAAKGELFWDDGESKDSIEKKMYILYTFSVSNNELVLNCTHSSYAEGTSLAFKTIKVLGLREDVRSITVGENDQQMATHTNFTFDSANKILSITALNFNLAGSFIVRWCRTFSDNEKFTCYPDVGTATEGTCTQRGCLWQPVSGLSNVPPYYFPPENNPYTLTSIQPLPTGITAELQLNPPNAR
Chain of Sucrase-isomaltase, intestinal (P23739 1014-1841 limits assumed): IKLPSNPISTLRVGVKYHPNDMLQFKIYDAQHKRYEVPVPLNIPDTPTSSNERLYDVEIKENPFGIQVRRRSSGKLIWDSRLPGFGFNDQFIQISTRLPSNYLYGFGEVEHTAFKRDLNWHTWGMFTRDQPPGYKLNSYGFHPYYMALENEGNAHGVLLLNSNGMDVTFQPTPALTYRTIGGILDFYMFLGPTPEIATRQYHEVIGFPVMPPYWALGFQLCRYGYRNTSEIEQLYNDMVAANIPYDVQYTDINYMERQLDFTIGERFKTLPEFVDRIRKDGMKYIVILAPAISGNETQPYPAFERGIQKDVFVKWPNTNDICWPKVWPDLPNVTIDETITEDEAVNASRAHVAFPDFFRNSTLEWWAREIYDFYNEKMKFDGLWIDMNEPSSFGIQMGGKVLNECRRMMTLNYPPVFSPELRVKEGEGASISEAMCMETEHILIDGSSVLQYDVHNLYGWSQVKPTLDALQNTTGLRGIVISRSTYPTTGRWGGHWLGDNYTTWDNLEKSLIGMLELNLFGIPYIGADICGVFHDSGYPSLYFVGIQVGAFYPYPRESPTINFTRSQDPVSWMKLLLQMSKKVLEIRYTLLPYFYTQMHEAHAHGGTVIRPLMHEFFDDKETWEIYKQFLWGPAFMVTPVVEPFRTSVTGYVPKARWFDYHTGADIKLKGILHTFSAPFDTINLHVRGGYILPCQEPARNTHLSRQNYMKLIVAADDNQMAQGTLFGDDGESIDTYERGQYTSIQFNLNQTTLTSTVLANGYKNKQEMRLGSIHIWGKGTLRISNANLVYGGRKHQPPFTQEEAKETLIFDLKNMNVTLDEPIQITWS
Summary of the method: (§1)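 Rat small intestinal mucosa enzyme. Compound in DMSO mixed with substrate (maltose, sucrose or pNPG) and enzyme in 0.1 M phosphate buffer pH 6.9, incubated 40 min. Glucose released measured by glucose oxidase kit at 550 nm. Blank lacked enzyme, control lacked compound. Percent inhibition calculated from blank-corrected OD.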

Mus musculus [7] = test: Acute toxicity in mouse assessed as convulsion up to […], po up to 14 days; type: organism-based; conditions: in vivo, 336 h
Mus musculus [8] = test: Hypolipidemic activity in KK-Ay diabetic mouse model assessed as reduction in serum NEFA level at 1 to 5 mg/kg/day administered via oral gavage once daily for 21 days; type: functional, organism-based
Summary of the method: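 Male KK-Ay mice (8 weeks old) on high-fat diet with water ad libitum, dosed by gavage once daily for 21 days (1 or 5 mg/kg test; rosiglitazone 10 mg/kg); female C57BL/6J mice as normal controls. Blood collected at study end. Serum lipids, insulin and glucose measured per cited method. ISI calculated from fasting blood glucose and fasting insulin. Mean ± SEM, n = 7-8.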

Mus musculus [9] = test: Antidiabetic activity in KK-Ay diabetic mouse model assessed as reduction in blood glucose level after 4 hrs fasting at 1 to 5 mg/kg/day administered via oral gavage once daily measured on day 3 post dose; type: functional, organism-based
Summary of the method: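 KK-Ay mice on high-fat diet, gavaged once daily (1 or 5 mg/kg; rosiglitazone 10 mg/kg). Blood glucose monitored sequentially after 4 h fasting. Mean ± SEM, n = 8, compared with the KK-Ay model group.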

Saccharomyces cerevisiae = test: Non-competitive inhibition of baker's yeast alpha-glucosidase using varying levels of p-nitrophenyl alpha-D-glucopyranoside as substrate preincubated for 10 mins followed by substrate addition measured for 15 mins by Lineweaver-Burk plot analysis
Summary of the method: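 Kinetics with inhibitor at 0.3 to 1 μM against α-glucosidase. pNPG at 2, 4, 6 and 8 μM. Initial velocities measured with and without inhibitor, and inhibition type assigned from Michaelis-Menten and Lineweaver-Burk plots.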

[10] = target: T1, 3-hydroxy-3-methylglutaryl-coenzyme A reductase (Sus scrofa) (UniProt Q1W675); test: Non-competitive inhibition of HMG-CoA reductase in pig liver microsomes using varying levels of HMG-CoA as substrate preincubated for 5 mins followed by NADPH addition measured after 15 mins by Lineweaver-Burk plot analysis
T1 sequence (whole entry): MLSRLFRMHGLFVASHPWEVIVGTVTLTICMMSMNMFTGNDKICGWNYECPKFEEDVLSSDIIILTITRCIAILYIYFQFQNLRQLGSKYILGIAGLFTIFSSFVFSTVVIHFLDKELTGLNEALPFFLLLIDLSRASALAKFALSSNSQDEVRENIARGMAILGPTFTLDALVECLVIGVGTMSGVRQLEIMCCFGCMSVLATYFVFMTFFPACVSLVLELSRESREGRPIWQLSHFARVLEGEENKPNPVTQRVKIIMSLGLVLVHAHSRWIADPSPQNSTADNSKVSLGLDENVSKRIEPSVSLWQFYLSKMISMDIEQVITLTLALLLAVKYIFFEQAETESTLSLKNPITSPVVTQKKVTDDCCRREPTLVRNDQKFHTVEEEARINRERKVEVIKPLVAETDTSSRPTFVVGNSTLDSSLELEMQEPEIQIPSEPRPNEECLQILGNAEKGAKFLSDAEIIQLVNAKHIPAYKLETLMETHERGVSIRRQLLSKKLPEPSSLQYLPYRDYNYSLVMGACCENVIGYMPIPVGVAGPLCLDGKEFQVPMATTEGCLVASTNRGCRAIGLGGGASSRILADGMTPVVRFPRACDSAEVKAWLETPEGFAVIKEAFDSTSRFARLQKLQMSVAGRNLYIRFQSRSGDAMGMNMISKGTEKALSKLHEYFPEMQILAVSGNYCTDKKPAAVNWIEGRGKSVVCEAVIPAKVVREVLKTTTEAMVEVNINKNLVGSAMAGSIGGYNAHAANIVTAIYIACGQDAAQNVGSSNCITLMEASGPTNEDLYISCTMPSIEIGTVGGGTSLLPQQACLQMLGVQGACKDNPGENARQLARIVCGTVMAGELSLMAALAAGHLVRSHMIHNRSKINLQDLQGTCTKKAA
Summary of the method: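 HMG-CoA reductase kinetics: inhibitor at 5 to 20 μM, HMG-CoA at 2, 4, 6 and 8 μM. Initial velocities with and without inhibitor analysed by Lineweaver-Burk double-reciprocal plots.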

Mus musculus [11] = test: Acute toxicity in mouse assessed as mortality up to […], po up to 14 days; type: organism-based; conditions: in vivo, 336 h
Mus musculus [12] = test: Antidiabetic activity in KK-Ay diabetic mouse model assessed as reduction in free diet blood glucose level at 1 to 5 mg/kg/day administered via oral gavage once daily measured on day 3 post dose; type: functional, organism-based
Summary of the method: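 Non-fasted (free diet) blood glucose was tracked serially in high-fat-fed KK-Ay mice given daily gavage doses (1 or 5 mg/kg; rosiglitazone 10 mg/kg). Mean ± SEM, n = 8.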

[13] = Inhibition of maltase in rat small intestinal mucosa assessed as reduction in glucose production using maltose as substrate measured after 40 mins by glucose oxidase assay; summary of the method: as §1
Mus musculus [14] = test: Hypoglycemic activity in KK-Ay diabetic mouse model assessed as increase in liver hepatic glycogen level at 1 to 5 mg/kg/day administered via oral gavage once daily for 4 weeks; type: functional, organism-based
Mus musculus [15] = test: Acute toxicity in mouse assessed as effect on behavior up to 3 g/kg, po up to 14 days; conditions: in vivo, 336 h

CC(C)=CCC/C(C)=C/CCC1=C[C@H](c2cc(O)ccc2O)OC1=O
Activity (Mus musculus [1]): Toxic
Activity (Mus musculus [2]): Non-Toxic
Activity (Mus musculus [3]): Active
Activity (Mus musculus [4]): Active
Activity (Mus musculus [5]): Non-Toxic
IC50 [6]: 67.6 µM
Activity (Mus musculus [7]): Non-Toxic
Activity (Mus musculus [8]): Active
Activity (Mus musculus [9]): Active
inhibition (Saccharomyces cerevisiae): Active
inhibition [10]: Active
Activity (Mus musculus [11]): Non-Toxic
Activity (Mus musculus [12]): Active
IC50 [13]: 3.6 µM
Activity (Mus musculus [14]): Active
Activity (Mus musculus [15]): Non-Toxic
